Structures are written as SMILES. Where only a bound is given, the exact number is not on record here.

The subject of one assay is HT-29. The assay is described as follows: Inhibition of HT-29 cell proliferation. The settings on record: Homo sapiens. Format: functional, cell-based. In outline:
(§1)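 SRB colorimetric growth assay. Exponentially growing cells were seeded so they would undergo 3-5 doublings before reaching 85% confluence. Graded compound concentrations were added 18 h later, and cells were incubated 5 days at 37 °C in 5% CO2. Cells were fixed with cold TCA for 1 h at 4 °C, stained with 0.4% SRB in 1% acetic acid, solubilized in 10 mM Tris base, and OD read at 570 nm.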

In assay [1] the target is Cyclin-dependent kinase 1/cyclin B (Homo sapiens, UniProt P06493). The assay is described as follows: Inhibition of Cyclin-dependent kinase 1-cyclin B. Format: protein-complex assay.
Assay [2] has as its target Cyclin-dependent kinase 2/cyclin E (Homo sapiens, UniProt P24941). The assay is described as follows: Inhibitory concentration against Cyclin-dependent kinase 2-cyclin E. Format: protein-complex assay.
The next assay relates to MIA PaCa-2. The assay is described as follows: Inhibition of MiaPaCa2 cell proliferation. The settings on record: Homo sapiens. Format: functional, cell-based. In outline:
as §1

Assay [3] deals with Tyrosine-protein kinase ABL1 (Homo sapiens, UniProt P00519). The assay is described as follows: Inhibition of c-Abl tyrosine kinase.
Another assay relates to AG1523. The assay is described as follows: Effective concentration against normal human fibroblast cell line AG1523. Format: functional, cell-based. Summed up: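 Normal human foreskin fibroblasts AG1523 were seeded at a density giving confluence and contact inhibition of growth. Graded compound concentrations were added 18 h later, and cells were incubated 6 days at 37 °C in 5% CO2. Death effects were scored by SRB colorimetry: cold TCA fixation, 0.4% SRB stain, Tris base solubilization, OD at 570 nm.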

A further assay relates to HT-1080. The assay is described as follows: Inhibition of HT1080 cell proliferation. Format: functional, cell-based. Particulars: Homo sapiens. Summed up: as §1
The test system of a further assay is PC-3. The assay is described as follows: Inhibition of PC3 cell proliferation. Format: functional, cell-based. Particulars: Homo sapiens. In outline:
as §1

The subject of the next assay is B16. The assay is described as follows: Inhibitory activity against B16-F1 cell line. Format: functional, cell-based. The settings on record: Mus musculus.
A further assay relates to HCT-116. The assay is described as follows: Inhibition of HCT116 colon carcinoma cell proliferation. Format: functional, cell-based. The settings on record: Homo sapiens. In outline:
as §1

The target in assay [4] is cAMP-dependent protein kinase (PKA) (Homo sapiens, UniProt P22694+P17612+P22612). The assay is described as follows: Inhibition of Protein kinase A (PKA). Format: protein assay.
A further assay deals with Protein kinase C (PKC). The assay is described as follows: Inhibition of Protein kinase C. Format: protein assay.
Another assay deals with NCI-H460. The assay is described as follows: Inhibition of NCI-H460 cell proliferation. Format: functional, cell-based. The settings on record: Homo sapiens. In outline: as §1
Assay [5] concerns the target Cyclin-dependent kinase 4/cyclin D1 (Homo sapiens, UniProt P11802). The assay is described as follows: Inhibitory concentration against Cyclin-dependent kinase 4-cyclin D1. Format: protein-complex assay. Summed up: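 CDK4/cyclin D1 came from extracts of insect cells dually infected with baculovirus vectors. Reactions were started with 4 units of enzyme, run 15 min at room temperature, and stopped with EDTA. Product was captured on GSH-Sepharose and counted by scintillation.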

Sequence of Tyrosine-protein kinase ABL1 (P00519 whole entry): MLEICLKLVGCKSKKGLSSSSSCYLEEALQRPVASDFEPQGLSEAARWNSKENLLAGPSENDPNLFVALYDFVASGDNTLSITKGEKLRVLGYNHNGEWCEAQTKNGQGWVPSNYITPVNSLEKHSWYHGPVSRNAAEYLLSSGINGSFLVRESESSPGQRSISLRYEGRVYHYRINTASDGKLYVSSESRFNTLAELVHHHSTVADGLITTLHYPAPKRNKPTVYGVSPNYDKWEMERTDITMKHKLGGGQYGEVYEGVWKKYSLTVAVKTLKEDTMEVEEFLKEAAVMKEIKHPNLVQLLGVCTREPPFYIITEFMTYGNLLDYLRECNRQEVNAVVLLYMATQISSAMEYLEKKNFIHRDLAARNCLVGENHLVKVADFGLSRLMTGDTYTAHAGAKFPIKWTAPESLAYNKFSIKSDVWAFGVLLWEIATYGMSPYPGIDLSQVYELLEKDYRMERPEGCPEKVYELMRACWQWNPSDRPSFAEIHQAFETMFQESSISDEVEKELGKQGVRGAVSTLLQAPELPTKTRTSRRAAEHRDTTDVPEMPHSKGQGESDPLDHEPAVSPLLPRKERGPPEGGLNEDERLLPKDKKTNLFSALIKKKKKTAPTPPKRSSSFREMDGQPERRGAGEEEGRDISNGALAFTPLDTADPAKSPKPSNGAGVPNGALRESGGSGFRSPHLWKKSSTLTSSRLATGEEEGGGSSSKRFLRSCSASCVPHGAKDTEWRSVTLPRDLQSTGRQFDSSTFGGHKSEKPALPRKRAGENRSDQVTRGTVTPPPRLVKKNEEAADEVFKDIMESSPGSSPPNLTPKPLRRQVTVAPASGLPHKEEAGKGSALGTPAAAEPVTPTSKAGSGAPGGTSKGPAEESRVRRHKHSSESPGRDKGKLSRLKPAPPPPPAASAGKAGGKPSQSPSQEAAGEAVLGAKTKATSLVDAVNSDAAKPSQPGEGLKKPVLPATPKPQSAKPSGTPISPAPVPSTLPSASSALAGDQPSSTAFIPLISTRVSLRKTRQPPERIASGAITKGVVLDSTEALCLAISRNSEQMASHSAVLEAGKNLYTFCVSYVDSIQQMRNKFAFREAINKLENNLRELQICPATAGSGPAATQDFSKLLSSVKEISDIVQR
Sequence of Cyclin-dependent kinase 4/cyclin D1 (P11802 whole entry): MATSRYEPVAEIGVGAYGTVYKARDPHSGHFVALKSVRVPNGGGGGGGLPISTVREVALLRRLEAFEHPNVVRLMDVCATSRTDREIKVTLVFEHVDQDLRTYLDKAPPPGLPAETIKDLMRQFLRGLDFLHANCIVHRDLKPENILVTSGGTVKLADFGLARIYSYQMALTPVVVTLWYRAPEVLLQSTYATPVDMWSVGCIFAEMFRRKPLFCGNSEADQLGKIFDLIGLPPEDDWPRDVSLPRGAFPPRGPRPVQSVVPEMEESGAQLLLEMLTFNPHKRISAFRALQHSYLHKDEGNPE
Sequence of Cyclin-dependent kinase 4/cyclin D1 (P24385 whole entry, further chain): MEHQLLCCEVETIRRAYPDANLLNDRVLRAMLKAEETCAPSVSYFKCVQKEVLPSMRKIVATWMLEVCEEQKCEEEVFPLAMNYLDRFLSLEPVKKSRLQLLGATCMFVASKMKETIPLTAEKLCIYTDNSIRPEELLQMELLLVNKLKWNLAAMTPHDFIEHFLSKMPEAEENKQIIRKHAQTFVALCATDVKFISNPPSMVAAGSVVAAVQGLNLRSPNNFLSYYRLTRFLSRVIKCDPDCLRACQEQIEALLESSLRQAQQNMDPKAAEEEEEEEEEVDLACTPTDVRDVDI

In the case of `NC(=O)Nc1cccc2c1C(=O)c1c(-c3csc(Cl)c3)n[nH]c1-2`, the IC50 in the assay on HT-29 was greater than 2900 nM; in assay [1] it was 44 nM; in assay [2], 13 nM; in the assay with MIA PaCa-2, 260 nM; in [3], greater than 60000 nM; with HT-1080 it was 490 nM. Further, the IC50 in the assay with PC-3 was 690 nM; with B16, 200 nM; in the assay with HCT-116, 130 nM; in assay [4], greater than 58000 nM; against Protein kinase C (PKC), greater than 58000 nM; with NCI-H460, 240 nM. This compound returned an IC50 in [5] of 57 nM. In the assay with AG1523, this compound displayed an EC50 greater than 29000 nM.

By IC50 is commonly meant the concentration needed to halve the response being measured. Low readings indicate greater potency in that assay, high ones weaker potency in that assay. Usually EC50 stands for the concentration at which the effect is half-maximal. A low value points to higher potency in that assay.

The values are drawn from ChEMBL document CHEMBL1136010, “Synthesis and evaluation of indenopyrazoles as cyclin-dependent kinase inhibitors. 3. Structure activity relationships at C3(1,2)” (J Med Chem, 2002).
